The results in this text go back to ChEMBL document CHEMBL3046625, “Herbicidal and Fungicidal Activities of Lactones in Kava (Piper methysticum)” (2006).

Type in all cases: functional
Experiment [1] has as its system Lactuca sativa. Description: Herbicidal activity against Lactuca sativa cv. Great Lakes 366 (lettuce) assessed as inhibition of germination at 1 ppm relative to untreated control. The procedure, abridged:
(§1)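 Pure reference kava lactones diluted to 1 and 10 ppm. Seeds were sterilized in 1% sodium hypochlorite for 30 min and rinsed in distilled water; germination >80%. Five replicates were incubated at 25 °C, 4000 lx, 8/16 h day/night, 75% humidity. Distilled-water controls. After 7 days, germinated seeds were counted and shoot and root lengths measured.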

Experiment [2] deals with Fusarium oxysporum. Description: Antifungal activity against Fusarium oxysporum assessed as growth inhibition at 50 ppm after 4 days relative to untreated control. The following applies: 96 h, read-out: GI. The procedure, abridged: (§2)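 Fungal cultures kept on potato dextrose agar (PDA) and subcultured on fresh medium for 3 days before testing. PDA plates held kava lactones dissolved in water at 10 or 50 ppm. Plates were inoculated with plugs from the actively growing fungal margin and incubated at 25 °C for 4 days. Distilled-water controls. Completely randomized design, at least three replicates, ANOVA.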

Experiment [3] relates to Fusarium oxysporum. Description: Antifungal activity against Fusarium oxysporum assessed as growth inhibition at 10 ppm after 4 days relative to untreated control. The following applies: 96 h, read-out: GI. The procedure, abridged: as §2
Experiment [4] concerns Echinochloa crus-galli. Description: Herbicidal activity against Echinochloa crus-galli (barnyard grass) assessed as inhibition of germination at 10 ppm relative to untreated control. The procedure, abridged: as §1
Experiment [5] concerns Echinochloa crus-galli. Description: Herbicidal activity against Echinochloa crus-galli (barnyard grass) assessed as inhibition of germination at 1 ppm relative to untreated control. In short, it runs like this: as §1
In experiment [6] the test system is Echinochloa crus-galli. Description: Herbicidal activity against Echinochloa crus-galli (barnyard grass) assessed as inhibition of shoot length at 10 ppm relative to untreated control. The procedure, abridged:
as §1

The subject of experiment [7] is Fusarium solani. Description: Antifungal activity against Fusarium solani assessed as growth inhibition at 10 ppm after 4 days relative to untreated control. The following applies: 96 h, read-out: GI. The procedure, abridged: as §2
The test system of experiment [8] is Echinochloa crus-galli. Description: Herbicidal activity against Echinochloa crus-galli (barnyard grass) assessed as inhibition of root length at 1 ppm relative to untreated control. The procedure, abridged:
as §1

The test system of experiment [9] is Lactuca sativa. Description: Herbicidal activity against Lactuca sativa cv. Great Lakes 366 (lettuce) assessed as inhibition of root length at 1 ppm relative to untreated control. In short, it runs like this: as §1
Experiment [10] concerns Echinochloa crus-galli. Description: Herbicidal activity against Echinochloa crus-galli (barnyard grass) assessed as inhibition of shoot length at 1 ppm relative to untreated control. In short, it runs like this:
as §1

The subject of experiment [11] is Fusarium solani. Description: Antifungal activity against Fusarium solani assessed as growth inhibition at 50 ppm after 4 days relative to untreated control. The following applies: 96 h, read-out: GI. The procedure, abridged: as §2
The subject of experiment [12] is Echinochloa crus-galli. Description: Herbicidal activity against Echinochloa crus-galli (barnyard grass) assessed as inhibition of root length at 10 ppm relative to untreated control. In short, it runs like this:
as §1

Experiment [13] deals with Trichoderma viride. Description: Antifungal activity against Hypocrea rufa assessed as growth inhibition at 50 ppm after 4 days relative to untreated control. The following applies: 96 h, read-out: GI. The procedure, abridged: as §2
The subject of experiment [14] is Lactuca sativa. Description: Herbicidal activity against Lactuca sativa cv. Great Lakes 366 (lettuce) assessed as inhibition of shoot length at 1 ppm relative to untreated control. The procedure, abridged: as §1
Experiment [15] deals with Colletotrichum gloeosporioides. Description: Antifungal activity against Colletotrichum gloeosporioides assessed as growth inhibition at 50 ppm after 4 days relative to untreated control. The following applies: 96 h, read-out: GI. The procedure, abridged: as §2
The test system of experiment [16] is Colletotrichum gloeosporioides. Description: Antifungal activity against Colletotrichum gloeosporioides assessed as growth inhibition at 10 ppm after 4 days relative to untreated control. The following applies: 96 h, read-out: GI. The procedure, abridged:
as §2

Experiment [17] has as its system Lactuca sativa. Description: Herbicidal activity against Lactuca sativa cv. Great Lakes 366 (lettuce) assessed as inhibition of shoot length at 10 ppm relative to untreated control. In short, it runs like this: as §1
Experiment [18] has as its system Lactuca sativa. Description: Herbicidal activity against Lactuca sativa cv. Great Lakes 366 (lettuce) assessed as inhibition of germination at 10 ppm relative to untreated control. The procedure, abridged:
as §1

Experiment [19] relates to Lactuca sativa. Description: Herbicidal activity against Lactuca sativa cv. Great Lakes 366 (lettuce) assessed as inhibition of root length at 10 ppm relative to untreated control. In short, it runs like this: as §1
Experiment [20] relates to Trichoderma viride. Description: Antifungal activity against Hypocrea rufa assessed as growth inhibition at 10 ppm after 4 days relative to untreated control. The following applies: 96 h, read-out: GI. The procedure, abridged:
as §2

SMILES strings stand for the structures.

Regarding `COc1cc(/C=C/c2ccccc2)oc(=O)c1` [DESMETHOXYYANGONIN], the inhibition – broadly, how much of the control response was suppressed – at 1 ppm was determined as 48.1% in the experiment with Lactuca sativa [1]; 43.3% in the experiment with Echinochloa crus-galli [5]; 46.4% in the experiment on Echinochloa crus-galli [8]; 50.3% in the experiment on Lactuca sativa [9]; 31.7% with Echinochloa crus-galli [10]; 74.9% in the experiment on Lactuca sativa [14]. Further, the inhibition of growth at 50 ppm in the experiment with Fusarium oxysporum [2] worked out at 24.6%; in the experiment on Fusarium solani [11] it was 33.9%; in the experiment with Trichoderma viride [13] it was 0%; in experiment [15] it was 22.2%. For the same compound, the inhibition of growth at 10 ppm was determined as 11.6% with Fusarium oxysporum [3], 27.4% in the experiment with Fusarium solani [7], 0% in experiment [16] and 0% in the experiment on Trichoderma viride [20]. Besides, the inhibition at 10 ppm in the experiment on Echinochloa crus-galli [4] is 60%; in the experiment on Echinochloa crus-galli [6], 59.9%; in the experiment on Echinochloa crus-galli [12], 51.3%; with Lactuca sativa [17], 82.4%; in the experiment on Lactuca sativa [18] it was 59.2%; with Lactuca sativa [19], 63.3%.
Regarding `COC1=CC(=O)O[C@@H](CCc2ccccc2)C1` [DIHYDROKAWAIN], the inhibition of growth at 50 ppm with Fusarium oxysporum [2] stood at 21.7%; in the experiment on Fusarium solani [11], 38.7%; with Trichoderma viride [13] it was 16.2%; in [15] it was 33.3%. Also, the inhibition of growth at 10 ppm in the experiment with Fusarium oxysporum [3] is 10.1%; with Fusarium solani [7] it was 0%; in [16], 0%; in the experiment on Trichoderma viride [20] it was 0%. Moreover, the inhibition at 10 ppm in the experiment on Echinochloa crus-galli [4] turned out to be 50%; in the experiment with Echinochloa crus-galli [6] it was 61.2%; with Echinochloa crus-galli [12] it was 58.9%; in the experiment with Lactuca sativa [17], 74.3%; in the experiment on Lactuca sativa [18] it was 25.9%; with Lactuca sativa [19], 15.6%. Further, the inhibition at 1 ppm amounted to 46.7% with Echinochloa crus-galli [5], 53.1% in the experiment on Echinochloa crus-galli [8] and 56.6% in the experiment on Echinochloa crus-galli [10].
Turning to `COC1=CC(=O)O[C@@H](CCc2ccc3c(c2)OCO3)C1` [DIHYDROMETHYSTICIN], the inhibition of growth at 50 ppm worked out at 31.9% with Fusarium oxysporum [2], 48.4% with Fusarium solani [11], 0% in the experiment with Trichoderma viride [13] and 27.8% in [15]. In addition, the inhibition of growth at 10 ppm with Fusarium oxysporum [3] was determined as 18.8%; with Fusarium solani [7] it was 40.3%; in experiment [16] it was 0%; with Trichoderma viride [20], 0%. In addition, the inhibition at 10 ppm in the experiment with Echinochloa crus-galli [4] was found to be 56.7%; in the experiment with Echinochloa crus-galli [6] it was 55.6%; in the experiment on Echinochloa crus-galli [12], 48.2%; in the experiment with Lactuca sativa [17], 76.5%; in the experiment on Lactuca sativa [18], 89.9%; in the experiment on Lactuca sativa [19] it was 74.8%. Moreover, the inhibition at 1 ppm with Echinochloa crus-galli [5] was determined as 50%; in the experiment with Echinochloa crus-galli [8] it was 32.1%; with Echinochloa crus-galli [10], 48.6%.
Take `COC1=CC(=O)O[C@@H](/C=C/c2ccccc2)C1` [KAVAIN]: the inhibition at 1 ppm in the experiment with Lactuca sativa [1] was found to be 51.9%; with Echinochloa crus-galli [5], 46.7%; with Echinochloa crus-galli [8] it was 39.7%; in the experiment on Lactuca sativa [9], 59.9%; with Lactuca sativa [14], 75.9%. The inhibition of growth at 50 ppm in the experiment on Fusarium oxysporum [2] came to 17.4%; with Fusarium solani [11] it was 29%; in the experiment on Trichoderma viride [13], 0%; in [15], 0%. The inhibition of growth at 10 ppm in the experiment with Fusarium oxysporum [3] amounted to 0%; in the experiment with Fusarium solani [7], 29%; in experiment [16], 0%; in the experiment with Trichoderma viride [20], 0%. The inhibition at 10 ppm was found to be 46.7% with Echinochloa crus-galli [4]; 47.6% with Echinochloa crus-galli [6]; 46.9% with Echinochloa crus-galli [12]; 86.1% in the experiment with Lactuca sativa [17]; 59.2% in the experiment with Lactuca sativa [18]; 62.6% with Lactuca sativa [19].
As to `COC1=CC(=O)O[C@@H](/C=C/c2ccc3c(c2)OCO3)C1` [METHYSTICIN], the inhibition at 1 ppm worked out at 48.1% with Lactuca sativa [1]; 50% in the experiment with Echinochloa crus-galli [5]; 75.4% with Echinochloa crus-galli [8]; 61.2% in the experiment on Lactuca sativa [9]; 55% in the experiment with Echinochloa crus-galli [10]; 71.1% with Lactuca sativa [14]. Further, the inhibition of growth at 50 ppm in the experiment with Fusarium oxysporum [2] was determined as 36.2%; in the experiment with Fusarium solani [11] it was 33.9%; with Trichoderma viride [13], 0%; in experiment [15], 0%. In addition, the inhibition of growth at 10 ppm turned out to be 11.6% in the experiment with Fusarium oxysporum [3], 37.1% in the experiment on Fusarium solani [7], 0% in experiment [16] and 0% with Trichoderma viride [20]. Also, the inhibition at 10 ppm in the experiment with Echinochloa crus-galli [4] was determined as 60%; with Echinochloa crus-galli [6] it was 56%; with Echinochloa crus-galli [12], 83.9%; in the experiment with Lactuca sativa [17], 73.3%; with Lactuca sativa [18], 55.6%; in the experiment with Lactuca sativa [19] it was 53.1%.
`COc1ccc(/C=C/c2cc(OC)cc(=O)o2)cc1` [YANGONIN]: the inhibition at 1 ppm in the experiment with Lactuca sativa [1] was 44.4%; in the experiment on Echinochloa crus-galli [5] it was 56.7%; with Echinochloa crus-galli [8], 42.9%; in the experiment on Lactuca sativa [9] it was 36.1%; in the experiment with Echinochloa crus-galli [10], 53.1%; with Lactuca sativa [14], 63.1%. Besides, the inhibition of growth at 50 ppm came to 39.1% in the experiment on Fusarium oxysporum [2], 41.9% in the experiment on Fusarium solani [11], 0% in the experiment on Trichoderma viride [13] and 0% in experiment [15]. Further, the inhibition at 10 ppm in the experiment with Echinochloa crus-galli [4] came out at 56.7%; with Echinochloa crus-galli [6] it was 58.2%; in the experiment on Echinochloa crus-galli [12] it was 43.8%; with Lactuca sativa [17], 78.6%; in the experiment on Lactuca sativa [18], 59.2%; with Lactuca sativa [19] it was 68%.
